ChEMBL document CHEMBL4725282, “Discovery of a Conformationally Constrained Oxazolidinone with Improved Safety and Efficacy Profiles for the Treatment of Multidrug-Resistant Tuberculosis” (J Med Chem, 2020)
pIC50: −log10 of the molar value.

Key:
[1] = Half life in human hepatocytes at 2 uM by LC-MS/MS analysis; type: ADME, cell-based, Hepatocyte
Procedure, shortened: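 Hepatocytes (male CD-1 mouse, male SD rat, male beagle dog, male cynomolgus monkey, pooled human), final 1 μM compound and 1 million cells/mL, made by mixing 2 μM compound with 2 million cells/mL. Incubated at 37 °C in a CO2 incubator; sampled at 0, 15, 30, 60, 90 and 120 min. Quenched with methanol/ACN containing 0.1% formic acid. Parent remaining measured by LC-MS/MS.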

Cytochrome P450 1A2 = molecular target: T1, Cytochrome P450 1A2 (Homo sapiens, UniProt P05177); experiment: Inhibition of CYP1A2 in human liver microsomes after 20 mins by LC-MS/MS analysis; type: ADME
T1 sequence (P05177 whole entry): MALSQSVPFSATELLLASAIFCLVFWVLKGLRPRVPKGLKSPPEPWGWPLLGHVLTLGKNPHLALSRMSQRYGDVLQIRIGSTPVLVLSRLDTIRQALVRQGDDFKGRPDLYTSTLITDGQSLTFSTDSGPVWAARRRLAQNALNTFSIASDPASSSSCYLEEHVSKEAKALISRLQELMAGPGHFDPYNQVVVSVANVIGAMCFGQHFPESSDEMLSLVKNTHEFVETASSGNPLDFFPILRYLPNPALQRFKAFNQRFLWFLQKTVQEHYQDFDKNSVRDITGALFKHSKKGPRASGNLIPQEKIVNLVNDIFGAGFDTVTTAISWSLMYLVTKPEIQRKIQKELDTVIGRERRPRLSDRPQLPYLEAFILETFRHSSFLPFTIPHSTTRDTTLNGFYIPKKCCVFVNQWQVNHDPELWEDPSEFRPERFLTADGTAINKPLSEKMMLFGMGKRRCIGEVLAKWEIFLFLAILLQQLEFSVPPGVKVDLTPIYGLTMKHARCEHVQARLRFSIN
Procedure, shortened: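 Human liver microsomes (0.2 mg/mL) in phosphate buffer, 20 min incubation with compound at 0.1-50 μM alongside isoform-specific substrates and a positive control. Substrate remaining monitored by LC-MS/MS at each concentration; IC50 derived.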

[2] = Genotoxicity in CHO-WBL cells assessed as chromosome aberration at 20 to 150 ug/ml measured after 20 hrs in absence of S9 fraction by Giemsa staining based; type: toxicity, cell-based, Cricetulus griseus; details: chinese hamster, dose 20-150 µg/ml
Procedure, shortened: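 CHO-WBL cells in McCoy's 5A with 10% FBS, seeded 20-24 h before treatment. Compound in DMSO, with or without serum-free S-9 mix. Treatment either 3 h, then HBSS wash and 17 h further culture, or 20 h; harvest at 20 h from treatment start. Colcemid 0.1 μg/mL for the final 2 h, hypotonic KCl, methanol:acetic acid fixation, Giemsa stain. 300 metaphases per concentration (150 per duplicate flask) scored.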

[3] = Toxicity in female Sprague-Dawley rat assessed as body weight loss at 50 to 450 mg/kg/day, po administered for 4 weeks followed by 2 week recovery period measured at 1 week interval; type: organism-based; details: in vivo, 672 h, dose 50-450 mg/kg/day
Procedure, shortened: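 SD rats, 6-7 weeks, 12 male and 12 female per group. Oral dosing once daily at 50, 150 or 450 mg/kg/day or vehicle for 4 weeks, then 2-week recovery. 8 per sex dissected after last dose, remaining 4 per sex after 14-day recovery. Body weight, urine, food intake and clinical signs monitored.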

[4] = Toxicity in male Sprague-Dawley rat assessed as ophthalmic changes at 50 to 450 mg/kg/day, po administered for 4 weeks followed by 2 week recovery period; type: organism-based; details: in vivo, 1008 h, dose 50-450 mg/kg/day, time 6 weeks
[5] = Toxicity in male Sprague-Dawley rat assessed as histopathological changes at 50 to 450 mg/kg/day, po administered for 4 weeks followed by 2 week recovery period; type: organism-based; details: in vivo, 672 h, dose 50-450 mg/kg/day
[6] = Toxicity in male Sprague-Dawley rat assessed as ophthalmic changes at 50 to 450 mg/kg/day, po administered for 4 weeks measured post last dose; type: organism-based; details: in vivo, 672 h, dose 50-450 mg/kg/day
[7] = Toxicity in female Sprague-Dawley rat assessed as change in red blood cell count at 50 mg/kg/day, po administered for 4 weeks followed by 2 week recovery period (Rvb =7.32 +/- 0.20 10^12/L); type: organism-based; details: in vivo, 672 h
[8] = Toxicity in female Sprague-Dawley rat assessed as change in mean corpuscular hemoglobin at 50 mg/kg/day, po administered for 4 weeks followed by 2 week recovery period (Rvb =18.5 +/- 0.6 pg); type: organism-based; details: in vivo, 672 h
[9] = Toxicity in female Sprague-Dawley rat assessed as change in hematocrit level at 50 mg/kg/day, po administered for 4 weeks followed by 2 week recovery period (Rvb =41.1 +/- 1.4 %); type: organism-based; details: in vivo, 672 h
[10] = Toxicity in female Sprague-Dawley rat assessed as change in reticulocyte level at 50 mg/kg/day, po administered for 4 weeks followed by 2 week recovery period (Rvb =2.85 +/- 0.53 %); type: organism-based; details: in vivo, 672 h
[11] = Toxicity in female Sprague-Dawley rat assessed as change in neutrophil level at 50 mg/kg/day, po administered for 4 weeks followed by 2 week recovery period (Rvb =18.5 +/- 5.3 %); type: organism-based; details: in vivo, 672 h
[12] = Toxicity in male Sprague-Dawley rat assessed as change in red blood cell count at 150 mg/kg/day, po administered for 4 weeks followed by 2 week recovery period (Rvb =7.86 +/- 0.32 10^12/L); type: organism-based; details: in vivo, 672 h
[13] = Toxicity in female Sprague-Dawley rat assessed as change in mean platelet volume at 150 mg/kg/day, po administered for 4 weeks followed by 2 week recovery period (Rvb =7.1 +/- 0.5 fL); type: organism-based; details: in vivo, 672 h
[14] = Toxicity in female Sprague-Dawley rat assessed as change in hemoglobin count at 150 mg/kg/day, po administered for 4 weeks followed by 2 week recovery period (Rvb =136 +/- 7 g/L); type: organism-based; details: in vivo, 672 h
[15] = Toxicity in male Sprague-Dawley rat assessed as change in hematocrit level at 150 mg/kg/day, po administered for 4 weeks followed by 2 week recovery period (Rvb =45.2 +/- 1.7 %); type: organism-based; details: in vivo, 672 h
[16] = Toxicity in female Sprague-Dawley rat assessed as change in neutrophil level at 150 mg/kg/day, po administered for 4 weeks followed by 2 week recovery period (Rvb =18.5 +/- 5.3 %); type: organism-based; details: in vivo, 672 h
[17] = Toxicity in male Sprague-Dawley rat assessed as change in red blood cell count at 450 mg/kg/day, po administered for 4 weeks followed by 2 week recovery period (Rvb =7.86 +/- 0.32 10^12/L); type: organism-based; details: in vivo, 672 h
[18] = Toxicity in female Sprague-Dawley rat assessed as change in hemoglobin count at 450 mg/kg/day, po administered for 4 weeks followed by 2 week recovery period (Rvb =136 +/- 7 g/L); type: organism-based; details: in vivo, 672 h
[19] = Toxicity in female Sprague-Dawley rat assessed as change in hematocrit level at 450 mg/kg/day, po administered for 4 weeks followed by 2 week recovery period (Rvb =41.1 +/- 1.4 %); type: organism-based; details: in vivo, 672 h
[20] = Toxicity in male Sprague-Dawley rat assessed as change in neutrophil level at 450 mg/kg/day, po administered for 4 weeks followed by 2 week recovery period (Rvb =15.9 +/- 3.4 %); type: organism-based; details: in vivo, 672 h

## CC(=O)NC[C@@H]1OC(=O)N2c3cc(F)c(N4CCSCC4)cc3OC[C@@H]12
[1]
  half-life at 2 µM: > 8.33 h
Cytochrome P450 1A2
  pIC50: < 4.30
[2]
  Activity: Non-Toxic
[3]
  Activity: Non-Toxic
[4]
  Activity: Non-Toxic
[5]
  Activity: Non-Toxic
[6]
  Activity: Non-Toxic
[7]
  Activity: 6.85 10^12/L
[8]
  Activity: 18.5 pg
[9]
  Activity: 38.7%
[10]
  Activity: 3.25%
[11]
  Activity: 14.8%
[12]
  Activity: 7.62 10^12/L
[13]
  Activity: 7.4 fL
[14]
  Activity: 124 g/L
[15]
  Activity: 44.5%
[16]
  Activity: 12.2%
[17]
  Activity: 7.46 10^12/L
[18]
  Activity: 122 g/L
[19]
  Activity: 36.9%
[20]
  Activity: 13.7%
